This passage reports Drug uptake and Ki results from ChEMBL document CHEMBL1140929, “Synthesis and evaluation of 18F-labeled 2-phenylbenzothiazoles as positron emission tomography imaging agents for amyloid plaques in Alzheimer's disease” (J Med Chem, 2009).

Series [1] has as its system Lung. The experiment in a line: Biodistribution in NMRI mouse lung assessed per gram of tissue at 3.7 MBq/mL, iv after 60 mins by gamma counting. Conditions: in vivo, 1 h. The format is ADME, organism-based. An outline of the steps: (§1)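 Male NMRI mice (30-40 g) anaesthetised with 0.1 mL ip Hypnorm (fentanyl citrate 63 µg/mL, fluanisone 2 mg/mL). Each received 0.1 mL of HPLC-purified 18F tracer, diluted in 0.9% NaCl to 3.7 MBq/mL (ethanol ≤10%, THF ≤0.02%), via tail vein. Killed by decapitation at 2 or 60 min; blood and organs weighed and γ-counted. Background-corrected, expressed as %ID or %ID/g.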

In series [2] the test system is Stomach. The series can be described thus: Biodistribution in NMRI mouse stomach at 3.7 MBq/mL, iv after 2 mins by gamma counting. The format is ADME, organism-based. The conditions noted are these: in vivo. An outline of the steps: as §1
Series [3] concerns Heart. The series can be described thus: Biodistribution in NMRI mouse heart at 3.7 MBq/mL, iv after 60 mins by gamma counting. The format is ADME, organism-based. Conditions: in vivo, 1 h. An outline of the steps: as §1
For series [4], the system named is Kidney. The series can be described thus: Biodistribution in NMRI mouse kidney assessed per gram of tissue at 3.7 MBq/mL, iv after 60 mins by gamma counting. The format is ADME, organism-based. Conditions: in vivo, 1 h. Put shortly: as §1
Series [5] is described as follows: Biodistribution in NMRI mouse cerebrum assessed per gram of tissue at 3.7 MBq/mL, iv after 60 mins by gamma counting. Conditions: in vivo, 1 h. The format is ADME, organism-based. An outline of the steps: as §1
The test system of series [6] is Lung. The experiment in a line: Biodistribution in NMRI mouse lung at 3.7 MBq/mL, iv after 2 mins by gamma counting. The format is ADME, organism-based. Conditions: in vivo.
Series [7] in a line: Biodistribution in NMRI mouse spleen/pancreas at 3.7 MBq/mL, iv after 60 mins by gamma counting. The format is ADME, organism-based. The conditions noted are these: in vivo, 1 h. Put shortly: as §1
Series [8] concerns Stomach. The series can be described thus: Biodistribution in NMRI mouse stomach at 3.7 MBq/mL, iv after 60 mins by gamma counting. Conditions: in vivo, 1 h. The format is ADME, organism-based. Put shortly: as §1
Series [9] concerns Blood. The series can be described thus: Biodistribution in NMRI mouse blood at 3.7 MBq/mL, iv after 2 mins by gamma counting. The format is ADME, organism-based. The conditions noted are these: in vivo. An outline of the steps:
as §1

A short description of series [10]: Biodistribution in NMRI mouse urine at 3.7 MBq/mL, iv after 2 mins by gamma counting. The format is ADME, organism-based. The conditions noted are these: in vivo. An outline of the steps: as §1
Series [11] in a line: Biodistribution in NMRI mouse cerebrum at 3.7 MBq/mL, iv after 2 mins by gamma counting. The format is ADME, organism-based. Conditions: in vivo. Put shortly:
as §1

Series [12] relates to Liver. The experiment in a line: Biodistribution in NMRI mouse liver assessed per gram of tissue at 3.7 MBq/mL, iv after 2 mins by gamma counting. The format is ADME, organism-based. Conditions: in vivo. Put shortly: as §1
The subject of series [13] is Liver. The experiment in a line: Biodistribution in NMRI mouse liver at 3.7 MBq/mL, iv after 60 mins by gamma counting. The format is ADME, organism-based. Conditions: in vivo, 1 h. An outline of the steps:
as §1

For series [14], the system named is Liver. The series can be described thus: Biodistribution in NMRI mouse liver at 3.7 MBq/mL, iv after 2 mins by gamma counting. The format is ADME, organism-based. The conditions noted are these: in vivo. An outline of the steps: as §1
Series [15] is described as follows: Biodistribution in NMRI mouse spleen/pancreas assessed per gram of tissue at 3.7 MBq/mL, iv after 2 mins by gamma counting. The format is ADME, organism-based. Conditions: in vivo. An outline of the steps: as §1
The test system of series [16] is Lung. The experiment in a line: Biodistribution in NMRI mouse lung at 3.7 MBq/mL, iv after 60 mins by gamma counting. The format is ADME, organism-based. Conditions: in vivo, 1 h. An outline of the steps: as §1
Series [17] deals with Cerebellum. The series can be described thus: Biodistribution in NMRI mouse cerebellum assessed per gram of tissue at 3.7 MBq/mL, iv after 60 mins by gamma counting. The format is ADME, organism-based. Conditions: in vivo, 1 h. Put shortly: as §1
Series [18] deals with Heart. The series can be described thus: Biodistribution in NMRI mouse heart assessed per gram of tissue at 3.7 MBq/mL, iv after 2 mins by gamma counting. The format is ADME, organism-based. The conditions noted are these: in vivo. Put shortly: as §1
The test system of series [19] is Cerebellum. The experiment in a line: Biodistribution in NMRI mouse cerebellum at 3.7 MBq/mL, iv after 2 mins by gamma counting. The format is ADME, organism-based. The conditions noted are these: in vivo. An outline of the steps: as §1
In series [20] the test system is Blood. The series can be described thus: Biodistribution in NMRI mouse blood assessed per gram of tissue at 3.7 MBq/mL, iv after 60 mins by gamma counting. The format is ADME, organism-based. The conditions noted are these: in vivo, 1 h. An outline of the steps: as §1
For series [21], the system named is Heart. The experiment in a line: Biodistribution in NMRI mouse heart assessed per gram of tissue at 3.7 MBq/mL, iv after 60 mins by gamma counting. The format is ADME, organism-based. Conditions: in vivo, 1 h. An outline of the steps: as §1
Series [22] is described as follows: Biodistribution in NMRI mouse cerebrum at 3.7 MBq/mL, iv after 60 mins by gamma counting. The format is ADME, organism-based. Conditions: in vivo, 1 h. An outline of the steps:
as §1

Series [23] concerns Blood. The series can be described thus: Biodistribution in NMRI mouse blood assessed per gram of tissue at 3.7 MBq/mL, iv after 2 mins by gamma counting. The format is ADME, organism-based. Conditions: in vivo. Put shortly: as §1
Series [24] deals with Intestine. The series can be described thus: Biodistribution in NMRI mouse intestine at 3.7 MBq/mL, iv after 60 mins by gamma counting. The format is ADME, organism-based. The conditions noted are these: in vivo, 1 h. An outline of the steps:
as §1

Series [25] is described as follows: Biodistribution in NMRI mouse cerebrum assessed per gram of tissue at 3.7 MBq/mL, iv after 2 mins by gamma counting. The format is ADME, organism-based. Conditions: in vivo. Put shortly:
as §1

Series [26] deals with Blood. The series can be described thus: Biodistribution in NMRI mouse blood at 3.7 MBq/mL, iv after 60 mins by gamma counting. The conditions noted are these: in vivo, 1 h. The format is ADME, organism-based. An outline of the steps: as §1
Series [27] has as its system Heart. The series can be described thus: Biodistribution in NMRI mouse heart at 3.7 MBq/mL, iv after 2 mins by gamma counting. The format is ADME, organism-based. Conditions: in vivo. An outline of the steps: as §1
The nature of series [28]: Biodistribution in NMRI mouse spleen/pancreas assessed per gram of tissue at 3.7 MBq/mL, iv after 60 mins by gamma counting. The format is ADME, organism-based. The conditions noted are these: in vivo, 1 h. Put shortly: as §1
In series [29] the test system is Cerebellum. The series can be described thus: Biodistribution in NMRI mouse cerebellum at 3.7 MBq/mL, iv after 60 mins by gamma counting. The format is ADME, organism-based. Conditions: in vivo, 1 h. Put shortly:
as §1

A short description of series [30]: Biodistribution in NMRI mouse urine at 3.7 MBq/mL, iv after 60 mins by gamma counting. The format is ADME, organism-based. The conditions noted are these: in vivo, 1 h. An outline of the steps: as §1
The test system of series [31] is Lung. The experiment in a line: Biodistribution in NMRI mouse lung assessed per gram of tissue at 3.7 MBq/mL, iv after 2 mins by gamma counting. The format is ADME, organism-based. The conditions noted are these: in vivo. An outline of the steps:
as §1

Series [32] relates to Kidney. The series can be described thus: Biodistribution in NMRI mouse kidney assessed per gram of tissue at 3.7 MBq/mL, iv after 2 mins by gamma counting. The format is ADME, organism-based. The conditions noted are these: in vivo. Put shortly: as §1
The test system of series [33] is Intestine. The experiment in a line: Biodistribution in NMRI mouse intestine at 3.7 MBq/mL, iv after 2 mins by gamma counting. The format is ADME, organism-based. The conditions noted are these: in vivo. Put shortly: as §1
Series [34] deals with Liver. The series can be described thus: Biodistribution in NMRI mouse liver assessed per gram of tissue at 3.7 MBq/mL, iv after 60 mins by gamma counting. The format is ADME, organism-based. The conditions noted are these: in vivo, 1 h. An outline of the steps: as §1
Series [35] concerns Kidney. The series can be described thus: Biodistribution in NMRI mouse kidney at 3.7 MBq/mL, iv after 60 mins by gamma counting. The format is ADME, organism-based. Conditions: in vivo, 1 h. Put shortly: as §1
Series [36] can be described thus: Biodistribution in NMRI mouse spleen/pancreas at 3.7 MBq/mL, iv after 2 mins by gamma counting. The format is ADME, organism-based. The conditions noted are these: in vivo. An outline of the steps: as §1
In series [37] the test system is Cerebellum. The experiment in a line: Biodistribution in NMRI mouse cerebellum assessed per gram of tissue at 3.7 MBq/mL, iv after 2 mins by gamma counting. The format is ADME, organism-based. The conditions noted are these: in vivo. An outline of the steps: as §1
Series [38] concerns the target Amyloid-beta precursor protein (Homo sapiens, UniProt P05067). The series can be described thus: Displacement of [125I]IMPY from beta-amyloid plaques in Alzheimer's disease patient brain homogenate. The format is tissue-based. On the technique in general: Loss of bound radioactivity is the signal in a displacement assay; it reports binding, not function.

Molecules are shown by their SMILES.

Chain of Amyloid-beta precursor protein (P05067 whole entry): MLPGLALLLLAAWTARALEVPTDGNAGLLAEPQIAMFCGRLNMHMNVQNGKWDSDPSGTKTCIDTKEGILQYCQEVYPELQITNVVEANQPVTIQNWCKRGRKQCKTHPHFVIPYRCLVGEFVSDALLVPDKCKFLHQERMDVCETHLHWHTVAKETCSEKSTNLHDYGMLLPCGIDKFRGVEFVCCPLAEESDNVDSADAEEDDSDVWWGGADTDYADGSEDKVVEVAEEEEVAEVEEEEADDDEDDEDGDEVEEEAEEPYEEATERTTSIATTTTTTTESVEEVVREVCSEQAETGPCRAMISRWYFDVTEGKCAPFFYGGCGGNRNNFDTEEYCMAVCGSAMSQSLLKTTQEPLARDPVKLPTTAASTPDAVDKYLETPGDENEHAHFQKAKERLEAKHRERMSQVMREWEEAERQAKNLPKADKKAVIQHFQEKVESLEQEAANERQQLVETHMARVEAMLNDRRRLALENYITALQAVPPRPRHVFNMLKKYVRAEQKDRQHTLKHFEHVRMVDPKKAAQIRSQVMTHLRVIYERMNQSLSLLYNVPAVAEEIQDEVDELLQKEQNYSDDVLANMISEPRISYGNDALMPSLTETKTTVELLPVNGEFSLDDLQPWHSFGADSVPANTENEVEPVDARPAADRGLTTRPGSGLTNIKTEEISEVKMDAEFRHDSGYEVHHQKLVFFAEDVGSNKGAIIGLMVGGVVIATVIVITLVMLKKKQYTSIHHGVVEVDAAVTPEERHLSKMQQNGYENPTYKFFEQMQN

Consider `Cc1ccc2nc(-c3ccc([18F])cc3)sc2c1`, for which the Drug uptake stood at 1.3 % ID/g with Lung [1]; 1.3 %ID with Stomach [2]; 0.1 %ID with Heart [3]; 3.6 % ID/g in the series with Kidney [4]; 0.27 % ID/g in series [5]; 3.6 %ID with Lung [6]. The Drug uptake is listed as 0.1 %ID in [7]; 1.1 %ID in the series on Stomach [8]; 5.7 %ID with Blood [9]; 0.2 %ID in [10]; 1.62 %ID in [11]; 12 % ID/g in the series on Liver [12]. The Drug uptake with Liver [13] is 51.8 %ID; in the series with Liver [14], 24.8 %ID; in [15] it was 4 % ID/g; in the series on Lung [16] it was 0.3 %ID; with Cerebellum [17], 0.39 % ID/g; in the series with Heart [18] it was 5.4 % ID/g. Further, the Drug uptake with Cerebellum [19] amounted to 0.42 %ID; in the series with Blood [20], 1.1 % ID/g; in the series on Heart [21], 0.5 % ID/g; in [22], 0.07 %ID; in the series with Blood [23] it was 2.2 % ID/g; with Intestine [24], 19.3 %ID. Further, the Drug uptake in series [25] was found to be 5.33 % ID/g; with Blood [26] it was 2.8 %ID; in the series on Heart [27] it was 0.9 %ID; in series [28], 0.4 % ID/g; with Cerebellum [29], 0.04 %ID; in [30] it was 5.8 %ID. Besides, the Drug uptake with Lung [31] came out at 14.4 % ID/g; in the series on Kidney [32] it was 9.3 % ID/g; with Intestine [33] it was 8.9 %ID; with Liver [34], 24.6 % ID/g; with Kidney [35], 2.3 %ID; in series [36], 1.3 %ID. Moreover, the Drug uptake with Cerebellum [37] is 5.99 % ID/g.
`COc1ccc2nc(-c3ccc(F)cc3)sc2c1` registered a Ki in series [38] of 0.0022 µM. This counts as single-digit nanomolar.
`Oc1ccc2nc(-c3ccc(F)cc3)sc2c1`: the Ki in series [38] came to 0.0225 µM.
In [38], `Oc1cc(O)c2sc(-c3ccc(F)cc3)nc2c1` displayed a Ki of 0.776 µM.

Broadly, the Ki is a measure of affinity in units of concentration, obtained from inhibition or displacement.
